inhibition, Activity and Activity_index data for one molecule are collected here from ChEMBL document CHEMBL4699636, “Novel 2,7-Diazaspiro[4,4]nonane Derivatives to Inhibit Mouse and Human Osteoclast Activities and Prevent Bone Loss in Ovariectomized Mice without Affecting Bone Formation” (J Med Chem, 2020).

The structures appear in SMILES notation. Activity calls are given as the source filed them. No cut-off for these calls is given here.

Data set [1] has as its system Osteoclast. The data set is described as follows: Inhibition of resorption activity of mouse peripheral blood cell-derived osteoclasts at 5-10 uM incubated for 48 hrs by Kossa-staining based assay. The data set is classed as functional, tissue-based. Conditions: dose microM 5-10, time 48.0 hrs, in the assay text read “bone marrow-derived” for “peripheral blood cell-derived”. The method in brief: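 Osteoclasts from C57BL/6J mouse bone marrow, M-CSF then M-CSF 30 ng/mL plus RANKL 100 ng/mL. Day-3 cells reseeded on calcium phosphate-coated wells, compound added next day in 0.5% DMSO for 48 h, 8 wells per condition. 4 wells TRAP-stained for osteoclast counts, 4 von Kossa-stained for resorbed area. Activity expressed as resorption normalized to osteoclast number.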

For data set [2], the target named is Dedicator of cytokinesis protein 5 (Homo sapiens, UniProt Q9H7D0). Nature of the data set: Inhibition of C-terminal 6-histidine tagged human DOCK5 (1212 to 1642 residues) expressed in Escherichia coli assessed as reduction in nucleotide exchange efficiency at 20 to 60 uM by N-methylanthraniloyl-GDP fluorescence based nucleotide exchange assay. The conditions noted are these: dose microM 20-60. The method in brief: (§1)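 Mant-GDP-loaded His-tagged human RAC1 at 2.0 µM with 100 nM DOCK5 (residues 1212-1642) or TRIOGEF1 (R1232-T1550), both E. coli-expressed. Buffer: 50 mM Tris pH 8, 300 mM NaCl, 2 mM MgCl2, 1 mM DTT, 1% DMSO, 25 °C. Reaction started with 100 µM GTP. Fluorescence decay read at ex 360/em 440 nm, kobs by single-exponential fit, compound at 0, 20 or 60 µM, duplicates, as % of activity.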

Data set [3] deals with Triple functional domain protein (Homo sapiens) (UniProt O75962). The data set is described as follows: Inhibition of C-terminal 6-histidine tagged human TRIOGEF1 (R1232 to T1550 residues) expressed in Escherichia coli assessed as reduction in nucleotide exchange efficiency at 20 to 60 uM by N-methylanthraniloyl-GDP fluorescence based nucleotide exchange assay. The conditions noted are these: dose microM 20-60. The procedure, abridged:
as §1

A short description of data set [4]: Toxicity in C57BL6/J mouse model of OVX-induced bone loss assessed as effect on body weight at 20 mg/kg, IP QD for 4 weeks. The data set is classed as organism-based. Conditions: in vivo, 672 h. The method in brief: (§2)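 Body weight tracked in 12-week-old OVX C57BL6/J mice during 4 weeks of ip 20 mg/kg q.d. or b.i.d. dosing in 0.485% carboxymethylcellulose/3% Tween 80, 10 mL/kg.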

Data set [5] can be described thus: Toxicity in C57BL6/J mouse model of OVX-induced bone loss assessed as effect on body weight at 20 mg/kg, IP BID for 4 weeks. The data set is classed as organism-based. The conditions noted are these: in vivo, 672 h. The method in brief: as §2
Data set [6] is described as follows: Toxicity in C57BL6/J mouse model of OVX-induced bone loss assessed as effect on osteoclast numbers per bone perimeter at 20 mg/kg, IP QD for 4 weeks. The data set is classed as organism-based. The conditions noted are these: in vivo, 672 h. The procedure, abridged: (§3)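 OVX mice, 12 weeks old, ip 20 mg/kg q.d. or b.i.d. for 4 weeks in CMC/Tween 80 vehicle. Distal right femur taken day 28. Static trabecular parameters measured on one 4-µm Masson-Goldner trichrome section, ROI 0.75 mm². n=10 per group, 9 in OVX+vehicle.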

The subject of data set [7] is Mus musculus. Nature of the data set: Antiosteoporotic activity in C57BL6/J mouse model of OVX-induced bone loss assessed as trabecular thickness level in femoral metaphysis at 20 mg/kg, ip BID for 4 weeks by histomorphometry (39.96 +/- 5.42 um). In kind it is functional. The procedure, abridged:
as §3

The subject of data set [8] is Mus musculus. The data set is described as follows: Antiosteoporotic activity in C57BL6/J mouse model of OVX-induced bone loss assessed as trabecular number level in femoral metaphysis at 20 mg/kg, ip BID for 4 weeks by histomorphometry (2.99 +/- 0.80 /mm). In kind it is functional. The procedure, abridged: as §3
The test system of data set [9] is Mus musculus. The data set is described as follows: Antiosteoporotic activity in C57BL6/J mouse model of OVX-induced bone loss assessed as trabecular separation level in femoral metaphysis at 20 mg/kg, ip BID for 4 weeks by histomorphometry (319.80 +/- 106.52 um). The data set is classed as functional. The procedure, abridged:
as §3

Data set [10] concerns Mus musculus. The data set is described as follows: Antiosteoporotic activity in C57BL6/J mouse model of OVX-induced bone loss assessed as structure model index level in tibial metaphysis at 20 mg/kg, ip BID for 4 weeks by microCT analysis (1.92 +/- 0.19). The data set is classed as functional. Conditions: dose […].
The nature of data set [11]: Toxicity in C57BL6/J mouse model of OVX-induced bone loss assessed as effect on bone formation by measuring mineralizing mineral apposition rate level in femoral metaphysis at 20 mg/kg, ip QD for 4 weeks by histomorphometry (1.62 +/ 0.21 um/d (lcm)). The data set is classed as organism-based. The conditions noted are these: in vivo, 672 h.
Data set [12] in a line: Toxicity in C57BL6/J mouse model of OVX-induced bone loss assessed as effect on bone formation by measuring bone formation rate per trabecular bone surface level in femoral metaphysis at 20 mg/kg, ip QD for 4 weeks by histomorphometry ([…]). The data set is classed as organism-based. Conditions: in vivo, 672 h.
Data set [13] in a line: Toxicity in C57BL6/J mouse model of OVX-induced bone loss assessed as effect on bone formation by measuring number of osteoblasts per bone surface level in femoral metaphysis at 20 mg/kg, ip BID for 4 weeks by histomorphometry (4.55 +/ 2.53 /mm). In kind it is organism-based. Conditions: in vivo, 672 h. The procedure, abridged: as §3
Data set [14] can be described thus: Toxicity in C57BL6/J mouse model of OVX-induced bone loss assessed as effect on bone formation by measuring osteoblast surface per trabecular bone surface level in femoral metaphysis at 20 mg/kg, ip BID for 4 weeks by histomorphometry (5.03 +/ 2.92 %). The data set is classed as organism-based. Conditions: in vivo, 672 h. The method in brief:
as §3

Data set [15] is described as follows: Toxicity in C57BL6/J mouse model of OVX-induced bone loss assessed as effect on bone formation by measuring mineralizing mineral apposition rate level in femoral metaphysis at 20 mg/kg, ip BID for 4 weeks by histomorphometry (1.62 +/ 0.21 um/d (lcm)). Conditions: in vivo, 672 h. In kind it is organism-based.

Sequence of Dedicator of cytokinesis protein 5 (Q9H7D0 whole entry, the tested form may be a part): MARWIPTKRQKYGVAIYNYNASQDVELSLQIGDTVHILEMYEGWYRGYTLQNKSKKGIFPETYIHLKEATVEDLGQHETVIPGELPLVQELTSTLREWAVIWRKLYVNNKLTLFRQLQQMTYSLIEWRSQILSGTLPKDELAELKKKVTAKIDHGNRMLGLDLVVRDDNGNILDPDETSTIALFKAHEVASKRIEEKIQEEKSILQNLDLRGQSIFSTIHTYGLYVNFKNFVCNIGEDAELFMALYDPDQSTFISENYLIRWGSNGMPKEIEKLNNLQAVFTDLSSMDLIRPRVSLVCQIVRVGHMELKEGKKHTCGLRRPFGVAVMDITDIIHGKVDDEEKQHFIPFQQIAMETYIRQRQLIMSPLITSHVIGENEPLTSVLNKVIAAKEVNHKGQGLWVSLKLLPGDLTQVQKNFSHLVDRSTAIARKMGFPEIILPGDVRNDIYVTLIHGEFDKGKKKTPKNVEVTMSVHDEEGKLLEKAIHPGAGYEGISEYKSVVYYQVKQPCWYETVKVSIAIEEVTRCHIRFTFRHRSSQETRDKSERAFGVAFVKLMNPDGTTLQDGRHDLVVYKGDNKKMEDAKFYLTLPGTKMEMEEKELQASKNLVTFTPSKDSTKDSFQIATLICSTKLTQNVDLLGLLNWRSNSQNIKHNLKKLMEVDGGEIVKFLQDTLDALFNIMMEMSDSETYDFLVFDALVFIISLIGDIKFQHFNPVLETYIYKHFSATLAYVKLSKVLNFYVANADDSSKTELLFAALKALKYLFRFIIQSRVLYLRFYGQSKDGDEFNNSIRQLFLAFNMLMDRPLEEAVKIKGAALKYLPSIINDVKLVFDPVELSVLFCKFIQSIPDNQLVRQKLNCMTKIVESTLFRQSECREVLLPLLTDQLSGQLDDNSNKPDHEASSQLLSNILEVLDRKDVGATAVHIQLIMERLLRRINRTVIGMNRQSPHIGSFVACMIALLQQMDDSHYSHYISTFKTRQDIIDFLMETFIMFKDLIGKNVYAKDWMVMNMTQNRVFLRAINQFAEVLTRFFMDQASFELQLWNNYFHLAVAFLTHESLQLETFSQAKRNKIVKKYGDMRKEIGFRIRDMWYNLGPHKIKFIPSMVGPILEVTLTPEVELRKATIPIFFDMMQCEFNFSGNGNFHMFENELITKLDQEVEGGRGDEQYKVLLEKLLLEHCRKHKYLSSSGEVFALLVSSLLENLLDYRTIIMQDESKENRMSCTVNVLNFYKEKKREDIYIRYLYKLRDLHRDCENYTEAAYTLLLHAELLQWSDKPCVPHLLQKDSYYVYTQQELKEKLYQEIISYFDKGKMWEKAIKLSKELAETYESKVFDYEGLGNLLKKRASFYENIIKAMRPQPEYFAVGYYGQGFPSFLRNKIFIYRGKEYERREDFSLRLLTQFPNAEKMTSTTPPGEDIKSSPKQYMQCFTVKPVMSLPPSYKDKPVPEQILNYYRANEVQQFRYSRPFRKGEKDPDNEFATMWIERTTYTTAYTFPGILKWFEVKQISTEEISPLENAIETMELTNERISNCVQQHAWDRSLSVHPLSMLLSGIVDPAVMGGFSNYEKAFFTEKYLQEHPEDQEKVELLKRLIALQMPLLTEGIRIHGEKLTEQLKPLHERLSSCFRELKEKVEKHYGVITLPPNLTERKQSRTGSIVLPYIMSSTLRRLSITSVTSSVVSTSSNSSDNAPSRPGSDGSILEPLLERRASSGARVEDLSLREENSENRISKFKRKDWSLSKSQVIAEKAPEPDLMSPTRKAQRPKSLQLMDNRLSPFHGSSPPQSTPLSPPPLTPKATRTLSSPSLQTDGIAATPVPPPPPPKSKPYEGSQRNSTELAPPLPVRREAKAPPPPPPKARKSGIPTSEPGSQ

`O=S1(=O)N(c2ccccc2)C[C@H](O)[C@]12CCN(Cc1ccc(Cl)cc1)C2` (racemic): in data set [1], the inhibition entry is “Active”. Also, the inhibition in data set [2] was found to be 45%. Further, the inhibition result in data set [3] is “inactive”. For the same molecule, the Activity result in data set [4] is “Non-Toxic”; in [5] it was “Non-Toxic”; in data set [6] it was “Non-Toxic”; in data set [7], 47.2 µm; in data set [8], 3.51 /millimeter; in data set [9] it was 251.29 um. Moreover, the Activity in [11] was 1.82 micrometer/day; in [12], 184.98 um3/um2/yr; in [13] it was 3.63 /millimeter; in data set [14] it was 4.01%; in data set [15], 1.65 micrometer/day. In addition, the Activity_index in data set [10] came out at 1.48.

By inhibition is commonly meant the drop in the measured response relative to a control, in per cent.
